According to ChEMBL document CHEMBL3120107, “Cytotoxic cardiac glycosides and coumarins from Antiaris toxicaria” (2014):
≈ marks a conversion by molar mass, not a printed value. Calls of active or inactive are those of the source. The rule behind the calls is not given here.

Legend:
SK-MEL-2 = experiment: Cytotoxicity against human SK-MEL-2 cells assessed as growth inhibition after 72 hrs by SRB assay; assay type: functional; conditions: for EC50: Homo sapiens, SK-MEL-2, 72 h, read-out: ED50 (the source's name)
Method in brief: (§1)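 Sulforhodamine B assay run by NCI-validated procedure. Cells grown at 37 °C under humidified 5% CO2 in RPMI-1640 with 25 mM HEPES, […] (w/v) sodium bicarbonate, 10% (v/v) FBS and 100 μg/mL kanamycin. Compounds came from DMSO stocks, with final DMSO ≤ 1% (v/v). Continuous exposure for 72 h. ED50 (μg/mL, 50% cell-number reduction) interpolated from dose-response data. Triplicate tests. Doxorubicin served as positive control.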

[1] = Cytotoxicity against human […] cells assessed as growth inhibition after 72 hrs by SRB assay; assay type: functional; conditions: Homo sapiens, HCT9, 72 h; read-out: ED50 (the source's name); method in brief: as §1
CAKI-1 = experiment: Cytotoxicity against human CAKI-1 cells assessed as growth inhibition after 72 hrs by SRB assay; assay type: functional; conditions: for EC50: Homo sapiens, CAKI-1, 72 h, read-out: ED50 (the source's name); method in brief: as §1
1A9 = experiment: Cytotoxicity against human 1A9 cells assessed as growth inhibition after 72 hrs by SRB assay; assay type: functional; conditions: for EC50: Homo sapiens, 1A9, 72 h, read-out: ED50 (the source's name); method in brief: as §1
MCF7 = experiment: Cytotoxicity against human MCF7 cells assessed as growth inhibition after 72 hrs by SRB assay; assay type: functional; conditions: Homo sapiens, MCF7, 72 h; read-out: ED50 (the source's name); method in brief: as §1
A549 = experiment: Cytotoxicity against human A549 cells assessed as growth inhibition after 72 hrs by SRB assay; assay type: functional; conditions: Homo sapiens, A549, 72 h; read-out: ED50 (the source's name); method in brief: as §1
KBVIN = experiment: (§2) Cytotoxicity against human KBVIN cells assessed as growth inhibition after 72 hrs by SRB assay; assay type: functional; method in brief: as §1
PC-3 = experiment: Cytotoxicity against human PC3 cells assessed as growth inhibition after 72 hrs by SRB assay; assay type: functional; conditions: for EC50: Homo sapiens, PC-3, 72 h, read-out: ED50 (the source's name); method in brief: as §1
[2] = Cytotoxicity against human U87MG cells assessed as growth inhibition after 72 hrs by SRB assay; assay type: functional, U-87MG ATCC; conditions: Homo sapiens, U-87 MG, 72 h; read-out: ED50 (the source's name); method in brief: as §1
[3] = as §2; assay type: functional; conditions: Homo sapiens, KBVIN, 72 h; read-out: ED50 (the source's name); method in brief: as §1
KB = experiment: Cytotoxicity against human KB cells assessed as growth inhibition after 72 hrs by SRB assay; assay type: functional; conditions: Homo sapiens, KB, 72 h; read-out: ED50 (the source's name); method in brief: as §1

| SMILES | EC50 (SK-MEL-2) [µg/mL] | EC50 [1] [µg/mL] | EC50 (CAKI-1) [µg/mL] | EC50 (1A9) [µg/mL] | EC50 (MCF7) [µg/mL] | EC50 (A549) [µg/mL] | growth inhibition (GI) (KBVIN) | EC50 (PC-3) [µg/mL] | EC50 [2] [µg/mL] | EC50 [3] [µg/mL] | EC50 (KB) [µg/mL] | growth inhibition (GI) (SK-MEL-2) | growth inhibition (GI) (CAKI-1) | growth inhibition (GI) (1A9) | growth inhibition (GI) (PC-3) |
| --- | --- | --- | --- | --- | --- | --- | --- | --- | --- | --- | --- | --- | --- | --- | --- |
| COc1c(CC(O)C(C)(C)O)cc2ccc(=O)oc2c1O (centres undefined) | 1.3 (≈ 4.42 µM) | 6.7 (≈ 22.8 µM) | 1.5 (≈ 5.1 µM) | 1.5 (≈ 5.1 µM) | > 20 | 10.8 (≈ 36.7 µM) | inactive |  |  |  |  |  |  |  |  |
| C[C@@H]1O[C@H](O[C@H]2CC[C@@H]3[C@H]4CC[C@]5(C)[C@@H](C6=CC(=O)OC6)CC[C@]5(O)[C@@H]4CC[C@]3(O)C2)[C@H](O)[C@H](O)[C@H]1O [ANTIAROSIDE I] | 0.3 (≈ 0.574 µM) | 2.9 (≈ 5.55 µM) | 1.1 (≈ 2.1 µM) | 0.83 (≈ 1.59 µM) | 1.3 (≈ 2.49 µM) | 0.36 (≈ 0.689 µM) |  | 0.9 (≈ 1.72 µM) | 3.6 (≈ 6.89 µM) | 2.3 (≈ 4.4 µM) | 2 (≈ 3.83 µM) |  |  |  |  |
| C[C@@H]1O[C@@H](O[C@H]2CC[C@]3(C=O)[C@H]4CC[C@]5(C)[C@@H](C6=CC(=O)OC6)CC[C@]5(O)[C@@H]4CC[C@]3(O)C2)[C@H](O)[C@H](O)[C@H]1O [CONVALLATOXIN] | 0.0013 (≈ 0.00236 µM) | 0.0014 (≈ 0.00254 µM) | 0.0031 (≈ 0.00563 µM) | 0.03 (≈ 0.0545 µM) | 0.0065 (≈ 0.0118 µM) | 0.0027 (≈ 0.0049 µM) |  | 0.094 (≈ 0.171 µM) | 0.014 (≈ 0.0254 µM) | 0.013 (≈ 0.0236 µM) | 0.014 (≈ 0.0254 µM) |  |  |  |  |
| C[C@@H]1O[C@H](O[C@H]2CC[C@]3(CO)[C@H]4CC[C@]5(C)[C@@H](C6=CC(=O)OC6)CC[C@]5(O)[C@@H]4CC[C@]3(O)C2)[C@H](O)[C@H](O)[C@H]1O [CONVALLATOXOL] | 0.014 (≈ 0.0253 µM) | 0.02 (≈ 0.0362 µM) | 0.0061 (≈ 0.011 µM) | 0.0076 (≈ 0.0138 µM) | 0.012 (≈ 0.0217 µM) | 0.004 (≈ 0.00724 µM) |  | 0.013 (≈ 0.0235 µM) | 0.036 (≈ 0.0651 µM) | 0.014 (≈ 0.0253 µM) | 0.025 (≈ 0.0452 µM) |  |  |  |  |
| C[C@@H]1O[C@@H](O[C@H]2CC[C@]3(C=O)[C@H]4CC[C@]5(C)[C@@H](C6=CC(=O)OC6)CC[C@]5(O)[C@@H]4CC[C@]3(O)C2)[C@H](O)[C@H](O)[C@H]1O[C@@H]1O[C@H](CO)[C@@H](O)[C@H](O)[C@H]1O [CONVALLOSIDE] | 0.42 (≈ 0.589 µM) | 0.2 (≈ 0.281 µM) | 0.071 (≈ 0.0996 µM) | 0.072 (≈ 0.101 µM) | 0.15 (≈ 0.21 µM) | 0.07 (≈ 0.0982 µM) |  | 0.095 (≈ 0.133 µM) | 0.4 (≈ 0.561 µM) | 0.18 (≈ 0.253 µM) | 0.2 (≈ 0.281 µM) |  |  |  |  |
| C[C@H]1O[C@@H](O[C@H]2CC[C@]3(C=O)[C@H]4CC[C@]5(C)[C@@H](C6=CC(=O)OC6)CC[C@]5(O)[C@@H]4CC[C@]3(O)C2)[C@H](O)[C@H](O)[C@H]1O [DESGLUCOCHEIROTOXIN] | 0.015 (≈ 0.0272 µM) | 0.044 (≈ 0.0799 µM) | 0.014 (≈ 0.0254 µM) | 0.012 (≈ 0.0218 µM) | 0.015 (≈ 0.0272 µM) | 0.0092 (≈ 0.0167 µM) |  | 0.018 (≈ 0.0327 µM) | 0.054 (≈ 0.0981 µM) | 0.018 (≈ 0.0327 µM) | 0.044 (≈ 0.0799 µM) |  |  |  |  |
| C[C@H]1O[C@H](O[C@H]2CC[C@]3(C=O)[C@H]4CC[C@]5(C)[C@@H](C6=CC(=O)OC6)CC[C@]5(O)[C@@H]4CC[C@]3(O)C2)[C@H](O)[C@H](O[C@@H]2O[C@H](CO)[C@@H](O)[C@H](O)[C@H]2O)[C@@H]1O [GLUCOSTROPHALLOSIDE] | 0.12 (≈ 0.168 µM) | 0.13 (≈ 0.182 µM) | 0.065 (≈ 0.0912 µM) | 0.057 (≈ 0.08 µM) | 0.096 (≈ 0.135 µM) | 0.038 (≈ 0.0533 µM) |  | 0.084 (≈ 0.118 µM) | 0.15 (≈ 0.21 µM) | 0.083 (≈ 0.116 µM) | 0.12 (≈ 0.168 µM) |  |  |  |  |
| C[C@@H]1O[C@H](O[C@H]2CC[C@@]3(C=O)[C@H](CC[C@@H]4[C@@H]3CC[C@]3(C)[C@@H](C5=CC(=O)OC5)CC[C@]43O)C2)[C@H](O)[C@H](O)[C@H]1O [MALAYOSIDE] | 0.62 (≈ 1.16 µM) | 0.18 (≈ 0.337 µM) | 0.073 (≈ 0.137 µM) | 0.076 (≈ 0.142 µM) | 0.19 (≈ 0.355 µM) | 0.08 (≈ 0.15 µM) |  | 0.11 (≈ 0.206 µM) | 0.37 (≈ 0.692 µM) | 0.32 (≈ 0.599 µM) | 0.3 (≈ 0.561 µM) |  |  |  |  |
| CC(C)(O)[C@@H]1Cc2cc3ccc(=O)oc3cc2O1 [MARMESIN] |  |  |  |  | > 20 | > 20 | inactive |  |  |  |  | inactive | inactive | inactive | inactive |
| C[C@@H]1O[C@H](O[C@H]2CC[C@]3(C)[C@H]4CC[C@]5(C)[C@@H](C6=CC(=O)OC6)CC[C@]5(O)[C@@H]4CC[C@]3(O)C2)[C@H](O)[C@H](O)[C@H]1O [PERIPLORHAMNOSIDE] | 0.017 (≈ 0.0317 µM) | 0.044 (≈ 0.082 µM) | 0.014 (≈ 0.0261 µM) | 0.012 (≈ 0.0224 µM) | 0.018 (≈ 0.0335 µM) | 0.012 (≈ 0.0224 µM) |  | 0.021 (≈ 0.0391 µM) | 0.082 (≈ 0.153 µM) | 0.02 (≈ 0.0373 µM) | 0.054 (≈ 0.101 µM) |  |  |  |  |
| C[C@]12CC[C@H]3[C@@H](CC[C@]4(O)C[C@@H](O)CC[C@]34C=O)[C@@]1(O)CC[C@@H]2C1=CC(=O)OC1 [STROPHANTHIDIN] | 0.13 (≈ 0.321 µM) | 0.51 (≈ 1.26 µM) | 0.14 (≈ 0.346 µM) | 0.15 (≈ 0.371 µM) | 0.38 (≈ 0.939 µM) | 0.11 (≈ 0.272 µM) |  | 0.17 (≈ 0.42 µM) | 0.72 (≈ 1.78 µM) | 0.69 (≈ 1.71 µM) | 0.61 (≈ 1.51 µM) |  |  |  |  |
| C[C@]12CC[C@H]3[C@@H](CC[C@]4(O)C[C@@H](O)CC[C@]34CO)[C@@]1(O)CC[C@@H]2C1=CC(=O)OC1 [STROPHANTHIDOL] | 0.57 (≈ 1.4 µM) | 6.4 (≈ 15.7 µM) | 0.67 (≈ 1.65 µM) | 0.66 (≈ 1.62 µM) | 0.69 (≈ 1.7 µM) | 0.14 (≈ 0.344 µM) |  | 0.81 (≈ 1.99 µM) | 2.9 (≈ 7.13 µM) | 3 (≈ 7.38 µM) | 2.7 (≈ 6.64 µM) |  |  |  |  |
| CO[C@H]1[C@@H](O[C@H]2CC[C@]3(C=O)[C@H]4C[C@@H](O)[C@]5(C)[C@@H](C6=CC(=O)OC6)CC[C@]5(O)[C@@H]4CC[C@]3(O)C2)O[C@H](C)[C@@H](O)[C@@H]1O [TOXICARIOSIDE B] | 0.12 (≈ 0.207 µM) | 0.11 (≈ 0.189 µM) | 0.07 (≈ 0.121 µM) | 0.063 (≈ 0.108 µM) | 0.092 (≈ 0.158 µM) | 0.058 (≈ 0.0999 µM) |  | 0.091 (≈ 0.157 µM) | 0.13 (≈ 0.224 µM) | 0.14 (≈ 0.241 µM) | 0.13 (≈ 0.224 µM) |  |  |  |  |
